Results reported in ChEMBL document CHEMBL1138182, “Structure activity relationships of 5-, 6-, and 7-methyl-substituted azepan-3-one cathepsin K inhibitors” (J Med Chem, 2006).
pIC50, pKi: −log10 of the molar value.

Experiments:
Cathepsin K [1] = target: T1, Cathepsin K (Homo sapiens, UniProt P43235); assay: Inhibition of human cathepsin K; details: read-out: Ki app
T1 sequence (P43235 whole entry): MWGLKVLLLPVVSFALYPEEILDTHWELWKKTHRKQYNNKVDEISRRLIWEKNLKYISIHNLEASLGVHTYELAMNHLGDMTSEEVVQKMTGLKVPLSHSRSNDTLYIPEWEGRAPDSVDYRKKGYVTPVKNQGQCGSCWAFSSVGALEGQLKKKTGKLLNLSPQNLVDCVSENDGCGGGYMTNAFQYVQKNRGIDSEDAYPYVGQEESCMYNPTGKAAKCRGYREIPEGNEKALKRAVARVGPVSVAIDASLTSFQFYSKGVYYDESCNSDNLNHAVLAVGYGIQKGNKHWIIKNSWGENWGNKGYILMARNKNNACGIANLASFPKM

[2] = Protein binding in plasma; type: ADME, cell-free; details: rat, read-out: PPB (converted)
Summary of the method: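 Rat plasma; binding determined by equilibrium dialysis or ultrafiltration.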

[3] = Half life in iv dosed Sprague-Dawley rat; type: ADME, organism-based; details: in vivo
Summary of the method: (§1)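 Male Sprague-Dawley rats, n = 3, iv/po crossover. Dosed iv as a 1-2 mg/kg 0.5-h infusion through an indwelling femoral vein catheter, then 2-4 mg/kg oral gavage 2 days later. Vehicle: aqueous, <2% DMSO, <20% hydroxypropyl-β-cyclodextrin. Tail-vein plasma sampled at timed intervals, measured by LC/MS/MS (LLOQ 1.0-10 ng/mL). Noncompartmental analysis.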

[4] = Permeability in artificial membrane; type: ADME, cell membranes; details: PAMPA; read-out: permeability
[5] = Oral bioavailability in Sprague-Dawley rat; type: ADME, organism-based; details: in vivo; summary of the method: as §1
Osteoclast = assay: Effect on collagen […] in osteoclast bone resorption assay; type: functional, cell-based; details: Homo sapiens
Summary of the method: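 Human osteoclastoma-derived osteoclasts on bovine cortical bone slices, incubated 48 h with a range of compound concentrations. Type-I collagen C-telopeptide release measured by ELISA.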

[6] = Clearance in iv dosed Sprague-Dawley rat; type: ADME, organism-based; details: in vivo; summary of the method: as §1
Cathepsin B = Cathepsin B (Homo sapiens, UniProt P07858); assay: Inhibition of human cathepsin B; details: read-out: Ki app
Summary of the method: (§2)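 Recombinant human enzyme with fluorogenic substrate, typically Cbz-Phe-Arg-AMC, in 100 mM sodium acetate pH 5.5 with 20 mM cysteine and 5 mM EDTA, at ambient temperature. Enzyme added last to inhibitor plus substrate. AMC fluorescence read at ex 360/em 460. Progress curves at variable inhibitor concentrations were fitted for Ki,app, by competitive velocity equation or slow-binding exponential.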

[7] = Permeability in MDCK cells at 10 uM; type: ADME, cell-based, Canis lupus familiaris; details: dog, read-out: permeability
Summary of the method: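 MDCK cells at passage 60-80, grown in MEM + 10% FBS at 37 °C, 5% CO2, seeded on Transwells and assayed 3 days after seeding. After ~1 h equilibration in HBSS with 25 mM glucose and 25 mM HEPES, 10 µM compound (1% DMSO final) was added apically. Basolateral concentration measured by LC/MS/MS over 3600 s, Papp calculated, duplicates, propranolol and mannitol controls.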

[8] = Volume of distribution in iv dosed Sprague-Dawley rat; type: ADME, organism-based; details: in vivo, read-out: Vdss; summary of the method: as §1
Cathepsin S = Cathepsin S (Homo sapiens, UniProt P25774); assay: Inhibition of human cathepsin S; details: read-out: Ki app
Chain of Cathepsin S (P25774 whole entry): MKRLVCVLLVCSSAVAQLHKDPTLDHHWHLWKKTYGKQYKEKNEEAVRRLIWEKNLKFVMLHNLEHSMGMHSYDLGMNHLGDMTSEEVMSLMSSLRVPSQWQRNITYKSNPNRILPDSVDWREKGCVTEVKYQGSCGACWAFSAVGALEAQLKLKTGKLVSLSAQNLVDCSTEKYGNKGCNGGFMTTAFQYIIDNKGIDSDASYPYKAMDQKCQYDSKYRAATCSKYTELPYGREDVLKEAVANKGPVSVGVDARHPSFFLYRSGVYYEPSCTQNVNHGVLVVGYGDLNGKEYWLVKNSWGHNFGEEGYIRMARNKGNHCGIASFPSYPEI

Cathepsin K [9] = target: T2, Cathepsin K (Rattus norvegicus, UniProt O35186); assay: Inhibition of rat cathepsin K; details: read-out: Ki app
T2 sequence (O35186 whole entry): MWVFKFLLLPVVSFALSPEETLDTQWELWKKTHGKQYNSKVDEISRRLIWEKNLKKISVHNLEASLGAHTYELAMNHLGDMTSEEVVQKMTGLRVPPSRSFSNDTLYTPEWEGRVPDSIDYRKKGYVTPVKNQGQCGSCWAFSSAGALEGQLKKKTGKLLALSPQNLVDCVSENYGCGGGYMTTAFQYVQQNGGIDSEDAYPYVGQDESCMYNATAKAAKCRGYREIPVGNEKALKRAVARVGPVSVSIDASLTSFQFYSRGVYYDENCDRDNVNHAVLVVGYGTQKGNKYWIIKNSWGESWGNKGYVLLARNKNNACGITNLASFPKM
Summary of the method: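 Recombinant enzyme; fluorogenic peptide substrate (typically Cbz-Phe-Arg-AMC) in 100 mM sodium acetate pH 5.5 with 20 mM cysteine and 5 mM EDTA, ambient temperature. Reaction started by adding enzyme to inhibitor plus substrate at variable inhibitor concentrations; AMC fluorescence (ex 360, em 460 nm) followed as progress curves. Ki,app obtained by fitting to the competitive velocity equation or the slow-binding progress-curve equation.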

[10] = Oral bioavailability in cynomolgus monkey; type: ADME, organism-based, Macaca fascicularis; details: in vivo
Summary of the method: (§3)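 Cynomolgus monkeys (male, n = 3) in an iv × po crossover. Dosed by 1-h iv infusion of 1-2 mg/kg via temporary saphenous vein catheter, then 2-4 mg/kg oral gavage 7 days later. Vehicle: aqueous <2% DMSO, <20% hydroxypropyl-β-cyclodextrin. Femoral-vein plasma measured by LC/MS/MS, LLOQ 1.0-10 ng/mL. Parameters by noncompartmental methods.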

Cathepsin L2 = target: T3, Cathepsin L2 (Homo sapiens, UniProt O60911); assay: Inhibition of human cathepsin V; details: read-out: Ki app; summary of the method: as §2
T3 sequence (O60911 whole entry): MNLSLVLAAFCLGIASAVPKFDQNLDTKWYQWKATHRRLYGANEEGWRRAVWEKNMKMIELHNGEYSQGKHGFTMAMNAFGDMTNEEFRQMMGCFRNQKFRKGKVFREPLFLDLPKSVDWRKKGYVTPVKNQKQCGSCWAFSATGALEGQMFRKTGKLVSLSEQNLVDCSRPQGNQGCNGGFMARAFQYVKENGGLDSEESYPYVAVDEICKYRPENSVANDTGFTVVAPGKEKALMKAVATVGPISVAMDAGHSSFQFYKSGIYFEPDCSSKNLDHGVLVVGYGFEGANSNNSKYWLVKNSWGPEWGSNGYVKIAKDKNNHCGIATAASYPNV

[11] = Clearance in iv dosed cynomolgus monkey; type: ADME, organism-based, Macaca fascicularis; details: in vivo; summary of the method: as §3
[12] = Volume of distribution in iv dosed cynomolgus monkey; type: ADME, organism-based, Macaca fascicularis; details: in vivo, read-out: Vdss; summary of the method: as §3
[13] = Half life in iv dosed cynomolgus monkey; type: ADME, organism-based, Macaca fascicularis; details: in vivo; summary of the method: as §3

pKi (Cathepsin K [1])	fraction unbound [2]	Papp [4]	pIC50 (Osteoclast)	pKi (Cathepsin B)	Papp at 10 µM [7]	Structure (SMILES)	pKi (Cathepsin S)	pKi (Cathepsin K [9])	other results
7.52	–	–	–	–	–	CC(C)C[C@H](NC(=O)c1cc2ccccc2o1)C(=O)N[C@@H]1C[C@@H](C)CN(S(=O)(=O)c2ccccn2)CC1=O	6.52	< 6.00	–
9.85	0.044	56 ×10⁻⁶ cm/s	7.46	–	49 ×10⁻⁶ cm/s	CC(C)C[C@H](NC(=O)c1cc2ccccc2o1)C(=O)N[C@H]1C[C@H](C)CN(S(=O)(=O)c2ccccn2)CC1=O	8.24	7.14	half-life [3]: 51.6 min; bioavailability [5]: 26.2%; clearance [6]: 34.4 mL/min/kg; Vd [8]: 1.46 L/kg
–	0.03	53 ×10⁻⁶ cm/s	7.20	–	57 ×10⁻⁶ cm/s	CC(C)C[C@H](NC(=O)c1cc2ccccc2o1)C(=O)N[C@H]1CCCN(S(=O)(=O)c2ccccn2)CC1=O	–	–	bioavailability [10]: 7.3%; pKi (Cathepsin L2): 8.74; clearance [11]: 13.9 mL/min/kg; Vd [12]: 0.72 L/kg; half-life [13]: 36.5 min
7.54	–	–	–	–	–	CC(C)C[C@H](NC(=O)c1cc2ccccc2o1)C(=O)N[C@H]1C[C@@H](C)CN(S(=O)(=O)c2ccccn2)CC1=O	6.46	< 6.00	–
8.35	–	–	–	–	–	CC(C)C[C@H](NC(=O)c1cc2ccccc2o1)C(=O)N[C@@H]1C[C@H](C)CN(S(=O)(=O)c2ccccn2)CC1=O	8.08	6.18	–

Continued, compound first:

Structure (SMILES)	pKi (Cathepsin K [1])	fraction unbound [2]	Papp [4]	pIC50 (Osteoclast)	pKi (Cathepsin B)	Papp at 10 µM [7]	pKi (Cathepsin S)	pKi (Cathepsin K [9])	other results
CC(C)C[C@H](NC(=O)c1cc2ccccc2o1)C(=O)N[C@@H]1C(=O)CN(S(=O)(=O)c2ccccn2)CC[C@@H]1C	11.00	0.053	68 ×10⁻⁶ cm/s	7.70	7.49	55 ×10⁻⁶ cm/s	–	–	half-life [3]: 58.5 min; bioavailability [5]: < 5.4%; clearance [6]: 80.5 mL/min/kg; Vd [8]: 4.7 L/kg
CC(C)C[C@H](NC(=O)c1cc2ccccc2o1)C(=O)N[C@@H]1CC[C@H](C)N(S(=O)(=O)c2ccccn2)CC1=O	–	–	–	–	–	–	6.96	6.10	–
CC(C)C[C@H](NC(=O)c1cc2ccccc2o1)C(=O)N[C@@H]1CC[C@@H](C)N(S(=O)(=O)c2ccccn2)CC1=O	–	–	–	–	–	–	7.04	6.37	–
CC(C)C[C@H](NC(=O)c1cc2ccccc2o1)C(=O)N[C@H]1C(=O)CN(S(=O)(=O)c2ccccn2)CC[C@H]1C	7.38	–	–	–	< 6.00	–	–	–	–
CC(C)C[C@H](NC(=O)c1cc2ccccc2o1)C(=O)N[C@@H]1C(=O)CN(S(=O)(=O)c2ccccn2)CC[C@H]1C	8.82	–	–	–	< 6.00	–	–	–	–
CC(C)C[C@H](NC(=O)c1cc2ccccc2o1)C(=O)N[C@H]1C(=O)CN(S(=O)(=O)c2ccccn2)CC[C@@H]1C	7.72	–	–	–	< 6.00	–	–	–	–
CC(C)C[C@H](NC(=O)c1cc2ccccc2o1)C(=O)N[C@H]1CC[C@H](C)N(S(=O)(=O)c2ccccn2)CC1=O	–	–	–	–	–	–	7.38	6.17	–
CC(C)C[C@H](NC(=O)c1cc2ccccc2o1)C(=O)N[C@H]1CC[C@@H](C)N(S(=O)(=O)c2ccccn2)CC1=O [RELACATIB]	–	0.032	47 ×10⁻⁶ cm/s	7.66	7.89	47 ×10⁻⁶ cm/s	8.80	8.10	bioavailability [10]: 27.6%; half-life [3]: 109 min; pKi (Cathepsin L2): 10.20; bioavailability [5]: 89.4%; clearance [6]: 19.5 mL/min/kg; clearance [11]: 11.7 mL/min/kg; Vd [12]: 0.95 L/kg; half-life [13]: 168 min; Vd [8]: 1.79 L/kg
